In ChEMBL document CHEMBL1138529, “Efficacy, pharmacokinetics, and metabolism of tetrahydroquinoline inhibitors of Plasmodium falciparum protein farnesyltransferase” (Antimicrob Agents Chemother, 2007):

Assays:
[1] = Permeability from apical to basolateral side in human Caco-2 cells; format: ADME, cell-based; conditions: read-out: permeability
[2] = Permeability from basolateral to apical side in human Caco-2 cells; format: ADME, cell-based; conditions: read-out: permeability
Method in brief: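 Caco-2 clone TC7 grown on laminin-coated porous inserts and used 19-21 days after seeding; integrity checked by TEER and [3H]mannitol flux. Monolayers equilibrated 30 min at 37°C in HBSS/5 mM HEPES pH 7.4. Compound at 50 μM final added to basolateral donor side. Apical receiver sampled at 60 min, 37°C with shaking; LC/MS; Papp calculated from 60-min concentrations.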

[3] = test system: Plasmodium falciparum; experiment: Antiplasmodial activity against Plasmodium falciparum by [3H]hypoxanthine uptake; format: functional; conditions: read-out: ED50 (the source's name)
Method in brief: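 Asynchronous P. falciparum (3D7 or K1) in RPMI 1640 with 20% heat-inactivated human A+ plasma, 0.5% parasitemia and 0.5% hematocrit; compound serially diluted, top final 5 μM, 48 h at 37°C under 5% CO2/5% O2/90% N2, then [8-3H]hypoxanthine 0.3 μCi added for 24 h.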

[4] = Inhibition of Plasmodium falciparum protein farnesyltransferase by SPA method
[5] = test system: Rattus norvegicus; experiment: Toxicity in Sprague-Dawley rat at 50 mg/kg, po; format: organism-based; design: dose 50 mg/kg, route oral; conditions: in vivo
Method in brief: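 Female Sprague-Dawley rats, 10-12 weeks, three per group. 50 mg/kg oral gavage in 3% EtOH-7% Tween 80-90% normal saline. Saphenous vein plasma sampled over time, and animals observed for adverse reactions.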

[6] = test system: Mus musculus; experiment: Toxicity in BALB/c mouse at 50 mg/kg, po; format: organism-based; design: dose 50 mg/kg, route oral; conditions: in vivo
[7] = test system: Mus musculus; experiment: Plasma concentration in BALB/c mouse at 50 mg/kg, po; format: ADME, organism-based; design: dose 50 mg/kg, route oral; conditions: in vivo
Method in brief: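 Female BALB/c mice, 8-10 weeks, three per group. Single 50 mg/kg oral gavage in 3% EtOH-7% Tween 80-90% normal saline. Plasma collected by tail bleed at set times, frozen at −20°C, acetonitrile-extracted with internal standard, quantified by LC/MS.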

| SMILES | Papp A→B [1] | Papp B→A [2] | EC50 [3] | IC50 [4] | concentration [7] | Activity [5] | Activity [6] |
| --- | --- | --- | --- | --- | --- | --- | --- |
| Cn1cncc1CN1CC(N(CC2CCN(S(=O)(=O)c3ccccc3)CC2)S(=O)(=O)c2ccccn2)Cc2cc(C#N)ccc21 (stereo unspecified) | 0.1 ×10⁻⁶ cm/s |  | 62 nM | 0.5 nM |  | Non-toxic | Non-toxic |
| Cn1cncc1CN1CC(N(CC2CCN(C(=O)CC(C)(C)C)CC2)S(=O)(=O)c2ccccn2)Cc2cc(C#N)ccc21 (stereo unspecified) | 0.5 ×10⁻⁶ cm/s |  | 16 nM | 0.6 nM |  | Non-toxic | Non-toxic |
| CC[C@]1(O)C[C@@H]2CN(CCc3c([nH]c4ccccc34)[C@@](C(=O)OC)(c3cc4c(cc3OC)N(C)[C@H]3[C@@](O)(C(=O)OC)[C@H](OC(C)=O)[C@]5(CC)C=CCN6CC[C@]43[C@@H]65)C2)C1 [VINBLASTINE] | 0.1 ×10⁻⁶ cm/s | 41.9 ×10⁻⁶ cm/s |  |  |  |  |  |
| Cn1cncc1CN1CC(N(CC2CCN(C(=O)NC(C)(C)C)CC2)S(=O)(=O)c2ccccn2)Cc2cc(C#N)ccc21 (stereo unspecified) | 0.6 ×10⁻⁶ cm/s |  | 13 nM | 0.8 nM |  | Non-toxic | Non-toxic |
| Cn1cnc(S(=O)(=O)N2CCC(CN(C3Cc4cc(C#N)ccc4N(Cc4cncn4C)C3)S(=O)(=O)c3ccccn3)CC2)c1 (stereo unspecified) | 0.1 ×10⁻⁶ cm/s |  | 62 nM | 0.5 nM |  | Non-toxic | Non-toxic |
| Cn1cncc1CN1CC(N(Cc2cccc(-n3cccc3)c2)S(=O)(=O)c2ccccn2)Cc2cc(C#N)ccc21 (stereo unspecified) | 2.3 ×10⁻⁶ cm/s | 12.1 ×10⁻⁶ cm/s |  |  | 9800 nM |  | Non-toxic |
| CC(C)NC(=O)N1CCC(CN(C2Cc3cc(C#N)ccc3N(Cc3cncn3C)C2)S(=O)(=O)c2ccccn2)CC1 (stereo unspecified) | 0.6 ×10⁻⁶ cm/s |  | 13 nM | 0.8 nM |  | Non-toxic | Non-toxic |
| CN(C)C(=O)N1CCC(CN(C2Cc3cc(C#N)ccc3N(Cc3cncn3C)C2)S(=O)(=O)c2ccccn2)CC1 (stereo unspecified) | 0.6 ×10⁻⁶ cm/s |  | 13 nM | 0.8 nM |  | Non-toxic | Non-toxic |
| CC(=O)N1CCC(CN(C2Cc3cc(C#N)ccc3N(Cc3cncn3C)C2)S(=O)(=O)c2ccccn2)CC1 (stereo unspecified) | 0.5 ×10⁻⁶ cm/s |  | 12 nM | 0.6 nM |  | Non-toxic | Non-toxic |
| Cn1cncc1CN1CC(N(CC2CCN(C(=O)C3CCCC3)CC2)S(=O)(=O)c2ccccn2)Cc2cc(C#N)ccc21 (stereo unspecified) | 0.5 ×10⁻⁶ cm/s |  | 18 nM | 0.6 nM |  | Non-toxic | Non-toxic |
| CNC(=C[N+](=O)[O-])NCCSCc1ccc(CN(C)C)o1 [RANITIDINE] | 0.3 ×10⁻⁶ cm/s | 5.6 ×10⁻⁶ cm/s |  |  |  |  |  |
| CCCC(=O)N1CCC(CN(C2Cc3cc(C#N)ccc3N(Cc3cncn3C)C2)S(=O)(=O)c2ccccn2)CC1 (stereo unspecified) | 0.5 ×10⁻⁶ cm/s |  | 17 nM | 0.6 nM |  | Non-toxic | Non-toxic |
| CCNC(=O)N1CCC(CN(C2Cc3cc(C#N)ccc3N(Cc3cncn3C)C2)S(=O)(=O)c2ccccn2)CC1 (stereo unspecified) | 0.6 ×10⁻⁶ cm/s |  | 13 nM | 0.8 nM |  | Non-toxic | Non-toxic |
| Cn1cncc1CN1CC(N(CC2CCN(C(=O)c3cccs3)CC2)S(=O)(=O)c2ccccn2)Cc2cc(C#N)ccc21 (stereo unspecified) | 0.5 ×10⁻⁶ cm/s |  | 18 nM | 0.6 nM |  | Non-toxic | Non-toxic |
| CC(C)C(=O)N1CCC(CN(C2Cc3cc(C#N)ccc3N(Cc3cncn3C)C2)S(=O)(=O)c2ccccn2)CC1 (stereo unspecified) | 0.5 ×10⁻⁶ cm/s |  | 14 nM | 0.6 nM |  | Non-toxic | Non-toxic |
| CC(C)S(=O)(=O)N1CCC(CN(C2Cc3cc(C#N)ccc3N(Cc3cncn3C)C2)S(=O)(=O)c2ccccn2)CC1 (stereo unspecified) | 0.1 ×10⁻⁶ cm/s |  | 62 nM | 0.5 nM |  | Non-toxic | Non-toxic |
| CCS(=O)(=O)N1CCC(CN(C2Cc3cc(C#N)ccc3N(Cc3cncn3C)C2)S(=O)(=O)c2ccccn2)CC1 (stereo unspecified) | 0.1 ×10⁻⁶ cm/s |  | 62 nM | 0.5 nM |  | Non-toxic | Non-toxic |

Now from value to compound, other results behind:

| Papp A→B [1] | Papp B→A [2] | EC50 [3] | IC50 [4] | concentration [7] | SMILES | Activity [5] | Activity [6] |
| --- | --- | --- | --- | --- | --- | --- | --- |
| 28.9 ×10⁻⁶ cm/s | 83.4 ×10⁻⁶ cm/s |  |  |  | CC(C)NCC(O)COc1cccc2ccccc12 (stereo unspecified) [PROPRANOLOL] |  |  |
| 0.5 ×10⁻⁶ cm/s |  | 18 nM | 0.6 nM |  | Cn1cncc1CN1CC(N(CC2CCN(C(=O)c3ccc(Cl)cc3)CC2)S(=O)(=O)c2ccccn2)Cc2cc(C#N)ccc21 (stereo unspecified) | Non-toxic | Non-toxic |
|  |  | 2.7 nM | 10 nM |  | Cn1cncc1CN1CC(N(CC(=O)NC(C)(C)C)S(=O)(=O)c2cccnc2)Cc2cc(C#N)ccc21 (stereo unspecified) |  |  |
|  |  | > 5 nM | > 50 nM |  | Cn1cncc1CN1CC(N(CC(=O)NC(C)(C)C)S(=O)(=O)c2ccncc2)Cc2cc(C#N)ccc21 (stereo unspecified) |  |  |
| 8 ×10⁻⁶ cm/s | 67.1 ×10⁻⁶ cm/s |  |  | 15000 nM | Cc1noc(C)c1CN(C1Cc2cc(C#N)ccc2N(Cc2cncn2C)C1)S(=O)(=O)c1ccccn1 (stereo unspecified) |  | Non-toxic |
| 0.2 ×10⁻⁶ cm/s | 52.1 ×10⁻⁶ cm/s |  |  | 1100 nM | Cn1cnc(S(=O)(=O)N(Cc2cccc(-n3cccc3)c2)C2Cc3cc(C#N)ccc3N(Cc3cncn3C)C2)c1 (stereo unspecified) |  | Non-toxic |
|  |  | 85 nM | 1 nM |  | Cn1cncc1CN1CC(N(CC(=O)NC(C)(C)C)S(=O)(=O)c2ccccn2)Cc2cc(C#N)ccc21 (stereo unspecified) |  |  |
| 0.2 ×10⁻⁶ cm/s | 50.1 ×10⁻⁶ cm/s |  |  | 150 nM | Cn1cncc1CN1CC(N(Cc2ccc(S(C)(=O)=O)cc2)S(=O)(=O)c2ccccn2)Cc2cc(C#N)ccc21 (stereo unspecified) |  | Non-toxic |
| 0.1 ×10⁻⁶ cm/s |  | 62 nM | 0.5 nM |  | Cn1cncc1CN1CC(N(CC2CCN(S(C)(=O)=O)CC2)S(=O)(=O)c2ccccn2)Cc2cc(C#N)ccc21 (stereo unspecified) | Non-toxic | Non-toxic |
| 0.5 ×10⁻⁶ cm/s |  | 18 nM | 0.6 nM |  | Cn1cncc1CN1CC(N(CC2CCN(C(=O)C3CC3)CC2)S(=O)(=O)c2ccccn2)Cc2cc(C#N)ccc21 (stereo unspecified) | Non-toxic | Non-toxic |
| 0.5 ×10⁻⁶ cm/s |  | 18 nM | 0.6 nM |  | Cn1cncc1CN1CC(N(CC2CCN(C(=O)c3ccco3)CC2)S(=O)(=O)c2ccccn2)Cc2cc(C#N)ccc21 (stereo unspecified) | Non-toxic | Non-toxic |
| 0.6 ×10⁻⁶ cm/s |  | 13 nM | 0.8 nM |  | Cn1cncc1CN1CC(N(CC2CCN(C(=O)N3CCCC3)CC2)S(=O)(=O)c2ccccn2)Cc2cc(C#N)ccc21 (stereo unspecified) | Non-toxic | Non-toxic |
| 0.6 ×10⁻⁶ cm/s |  | 13 nM | 0.8 nM |  | Cn1cncc1CN1CC(N(CC2CCN(C(=O)N3CCCCC3)CC2)S(=O)(=O)c2ccccn2)Cc2cc(C#N)ccc21 (stereo unspecified) | Non-toxic | Non-toxic |
| 0.5 ×10⁻⁶ cm/s |  | 18 nM | 0.6 nM |  | Cn1cncc1CN1CC(N(CC2CCN(C(=O)CNC(=O)OC(C)(C)C)CC2)S(=O)(=O)c2ccccn2)Cc2cc(C#N)ccc21 (stereo unspecified) | Non-toxic | Non-toxic |
| 0.3 ×10⁻⁶ cm/s | 53 ×10⁻⁶ cm/s |  |  | 800 nM | Cn1cnc(S(=O)(=O)N(CCn2cccc2)C2Cc3cc(C#N)ccc3N(Cc3cncn3C)C2)c1 (stereo unspecified) |  | Non-toxic |
| 0.5 ×10⁻⁶ cm/s |  | 18 nM | 0.6 nM |  | C=C(C)C(=O)N1CCC(CN(C2Cc3cc(C#N)ccc3N(Cc3cncn3C)C2)S(=O)(=O)c2ccccn2)CC1 (stereo unspecified) | Non-toxic | Non-toxic |
| 0.5 ×10⁻⁶ cm/s |  | 18 nM | 0.6 nM |  | Cn1cncc1CN1CC(N(CC2CCN(C(=O)CC(F)(F)F)CC2)S(=O)(=O)c2ccccn2)Cc2cc(C#N)ccc21 (stereo unspecified) | Non-toxic | Non-toxic |
| 0.2 ×10⁻⁶ cm/s | 23.9 ×10⁻⁶ cm/s |  |  | 1000 nM | Cn1cnc(S(=O)(=O)N(Cc2ccccn2)C2Cc3cc(C#N)ccc3N(Cc3cncn3C)C2)c1 (stereo unspecified) |  | Non-toxic |
| 0.5 ×10⁻⁶ cm/s |  | 18 nM | 0.6 nM |  | Cn1cncc1CN1CC(N(CC2CCN(C(=O)c3ccccc3)CC2)S(=O)(=O)c2ccccn2)Cc2cc(C#N)ccc21 (stereo unspecified) | Non-toxic | Non-toxic |
| 0.6 ×10⁻⁶ cm/s |  | 13 nM | 0.8 nM |  | Cn1cncc1CN1CC(N(CC2CCN(C(=O)Nc3ccc(Br)cc3)CC2)S(=O)(=O)c2ccccn2)Cc2cc(C#N)ccc21 (stereo unspecified) | Non-toxic | Non-toxic |
| 0.5 ×10⁻⁶ cm/s |  | 15 nM | 0.6 nM |  | Cn1cncc1CN1CC(N(CC2CCN(C(=O)C(C)(C)C)CC2)S(=O)(=O)c2ccccn2)Cc2cc(C#N)ccc21 (stereo unspecified) | Non-toxic | Non-toxic |
| 0.5 ×10⁻⁶ cm/s |  | 13 nM | 0.6 nM |  | CCC(=O)N1CCC(CN(C2Cc3cc(C#N)ccc3N(Cc3cncn3C)C2)S(=O)(=O)c2ccccn2)CC1 (stereo unspecified) | Non-toxic | Non-toxic |
